ChEMBL document CHEMBL5046298, “SAR of Novel 3-Arylisoquinolinones: meta-Substitution on the Aryl Ring Dramatically Enhances Antiproliferative Activity through Binding to Microtubules” (J Med Chem, 2022)
One block for each compound: values may come before it. Calls of active or inactive are those of the source. The rule behind the calls is not given here.

How the values were obtained:
HUVEC [1] = experiment: Antivascular activity against HUVEC cells assessed as inhibition of capillary like tube formation at 25 uM incubated for 16 hrs by matrigel based bright field microscopic analysis; type: functional, cell-based; details: Homo sapiens
In short: (§1)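 Tube formation: HUVECs (25×10^3 per well) plated onto gelled Matrigel together with DMSO or test agent (0.5, 1, 2 μM or 25 μM). After 16 h, tube networks were examined by bright-field microscopy at 4×. Three independent experiments.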

HUVEC [2] = experiment: Disruption of preestablished capillary like tubes in HUVEC cells at 25 uM incubated for 16 hrs by matrigel based bright field microscopic analysis; type: functional, cell-based; details: Homo sapiens
[3] = target: T1, Ribosyldihydronicotinamide dehydrogenase [quinone] (Homo sapiens) (UniProt P16083); experiment: Inhibition of human recombinant NQO2 at upto 100 uM; details: dose microM <=100
T1 sequence (whole entry): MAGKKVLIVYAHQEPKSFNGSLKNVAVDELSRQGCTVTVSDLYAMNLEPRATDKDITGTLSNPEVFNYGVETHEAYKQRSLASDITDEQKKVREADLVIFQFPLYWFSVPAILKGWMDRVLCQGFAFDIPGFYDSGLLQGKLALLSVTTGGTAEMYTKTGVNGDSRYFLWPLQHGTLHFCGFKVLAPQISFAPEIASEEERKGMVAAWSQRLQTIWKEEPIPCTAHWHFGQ

Tubulin (Homo sapiens) [4] = target: T2, Tubulin (Homo sapiens) (UniProt P68371+Q9H4B7+P0DPH7+P68366+Q13509+Q71U36+P04350+Q3ZCM7+P07437+P68363+Q9BQE3+Q6PEY2+Q13885+Q9BVA1+Q9BUF5); experiment: Inhibition of tubulin (unknown origin) polymerization assessed as reduction in microtubule formation by measuring reduction in absorbance at 10 uM measured every minute for 1 hr in presence of GTP by microplate reader analysis; type: protein-complex assay
In short: (§2)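 Cell-free turbidity assay: purified bovine tubulin diluted to 60 μM in polymerization buffer with 1 mM GTP, mixed on ice with DMSO or test agent (final 5, 10, 20 μM). […] A350 read every 1 min for 60 min at 37 °C; ΔA calculated relative to time zero.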

SNU-423 [5] = experiment: Induction of apoptosis in human SNU-423 cells assessed as necrotic cells at 1 uM incubated for 24 hrs by Annexin V-APC/PI staining based flow cytometry (reference value: 5.74 %); type: functional
HUVEC [6] = experiment: Disruption of preestablished capillary like tubes in HUVEC cells assessed as decrease in tube junctions at 1 to 2 uM incubated for 16 hrs by matrigel based bright field microscopic analysis; type: functional, cell-based; details: Homo sapiens, dose 1-2 µM
HepG2 [7] = experiment: Induction of cell cycle arrest in human HepG2 cells assessed as decrease in cell proportion at G0/G1 phase at 25 uM measured after 24 hrs by PI staining based flow cytometry; type: functional
HUVEC [8] = experiment: Induction of actin disruption in HUVEC cells assessed as thicker and brighter actin fibers at 0.5 to 1 uM incubated for 24 hrs by phalloidin-Atto 488 staining based inverted microscopy; type: cell-based; details: Homo sapiens, dose 0.5-1 µM
In short: (§3)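 HUVECs (2×10^4) adhered overnight on glass slides, no Matrigel. Treated 24 h with 0.5 or 1 μM; colchicine 0.1 μM as positive control. Fixed in 10% formalin, permeabilized with Triton X-100, blocked. Stained with anti-α-tubulin plus Cy5 secondary, phalloidin-Atto 488 for F-actin, and DAPI. Imaged by inverted fluorescence microscopy at 63×. Three independent experiments.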

HepG2 [9] = experiment: Induction of reversible mitotic arrest in human HepG2 cells assessed as restoration of cell population in S phase at 2 to 5 uM treated for 24 hrs followed by replacement with fresh medium without compound and further incubated for 24 hrs by PI staining based flow cytometry; type: functional; details: dose 2-5 µM
In short: (§4)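 HepG2 cells (5×10^5 per dish) treated 24 h, then medium replaced with compound-free medium for a further 24 h. Cells then ethanol-fixed and stained with PI/RNase A for 30 min at 37 °C. 10 000 cells analyzed by flow cytometry; phase percentages by Watson model. Compared with control by one-way ANOVA/Dunnett's.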

HUVEC [10] = experiment: Cytotoxicity against HUVEC cells assessed as reduction in cell proliferation at upto 10 uM incubated for 24 hrs by Sulforhodamine B assay; type: toxicity, cell-based; details: human
In short: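 HUVECs plated without Matrigel at 4000 cells/well, allowed to attach overnight, then exposed to a concentration range for 24 h. Growth read by SRB: TCA fixation, 0.4% SRB dye, OD at 510 nm, expressed as % of DMSO control. Mean ± SEM of three independent experiments.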

HepG2 [11] = experiment: Induction of cell cycle arrest in human HepG2 cells assessed as increase in sub-G0/G1 cell population at 2 uM measured after 24 hrs by PI staining based flow cytometry; type: functional
Tubulin (Homo sapiens) [12] = target: T2, Tubulin (Homo sapiens); experiment: Inhibition of tubulin (unknown origin) polymerization assessed as reduction in microtubule formation by measuring reduction in absorbance measured every minute for 1 hr in presence of GTP by microplate reader analysis; type: protein-complex assay; details: dose 5-20 µM; in short: as §2
SNU-423 [13] = experiment: Induction of apoptosis in human SNU-423 cells assessed as early apoptotic cells at 1 uM incubated for 24 hrs by Annexin V-APC/PI staining based flow cytometry (reference value: 0.94 %); type: functional
HUVEC [14] = experiment: Disruption of preestablished capillary like tubes in HUVEC cells assessed as formation of short distorted tubes at 1 to 2 uM incubated for 16 hrs by matrigel based bright field microscopic analysis; type: functional, cell-based; details: Homo sapiens, dose 1-2 µM
SNU-423 [15] = experiment: Induction of apoptosis in human SNU-423 cells assessed as viable cells at 1 uM incubated for 24 hrs by Annexin V-APC/PI staining based flow cytometry (reference value: 92.7 %); type: functional; details: read-out: Activity
HUVEC [16] = experiment: Disruption of preestablished capillary like tubes in HUVEC cells incubated for 16 hrs by matrigel based bright field microscopic analysis; type: functional, cell-based; details: Homo sapiens, dose 0.5-10 µM
HepG2 [17] = experiment: Induction of reversible mitotic arrest in human HepG2 cells assessed as increase in cell population in sub-G0/G1 phase at 2 to 5 uM treated for 24 hrs followed by replacement with fresh medium without compound and further incubated for 24 hrs by PI staining based flow cytometry; type: functional; details: dose 2-5 µM; in short: as §4
HepG2 [18] = experiment: Induction of reversible mitotic arrest in human HepG2 cells assessed as restoration of cell population in G2/M phase at 2 to 5 uM treated for 24 hrs followed by replacement with fresh medium without compound and further incubated for 24 hrs by PI staining based flow cytometry; type: functional; details: dose 2-5 µM; in short: as §4
[19] = Antiproliferative activity against human THLE-3 cells assessed as inhibition of cell proliferation incubated for 24 hrs followed by 72 hrs of compound-free incubation by Sulforhodamine B assay; type: toxicity, cell-based
In short: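 SRB growth assay: cells seeded overnight (HepG2 3000, SNU423 2000, MDA-MB-231 1500, MCF-7 2500, A549 1000, HCT116 1000, THLE-3 4000 cells/well), then exposed to a concentration range for 96 h, or 24 h followed by 72 h drug-free. DMSO ≤0.3%. TCA fixation, 0.4% SRB staining, OD at 510 nm. Growth % = OD test/OD control ×100. IC50 from four-parameter fit; at least three independent experiments.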

SNU-423 [20] = experiment: Induction of apoptosis in human SNU-423 cells assessed as early apoptotic cells at 0.5 uM incubated for 24 hrs by Annexin V- APC/PI staining based flow cytometry (reference value: 0.94 %); type: functional
HUVEC [21] = experiment: Disruption of preestablished capillary like tubes in HUVEC cells assessed as rounded and retracted cells at 0.5 to 1 uM incubated for 16 hrs by matrigel based inverted microscopy; details: Homo sapiens, dose 0.5-1 µM
SNU-423 [22] = experiment: Induction of apoptosis in human SNU-423 cells assessed as viable cells at 0.5 uM incubated for 24 hrs by Annexin V-APC/PI staining based flow cytometry (reference value: 92.7 %); type: functional; details: read-out: Activity
HepG2 [23] = experiment: Induction of reversible mitotic arrest in human HepG2 cells assessed as restoration of cell population in G0/G1 phase at 2 to 5 uM treated for 24 hrs followed by replacement with fresh medium without compound and further incubated for 24 hrs by PI staining based flow cytometry; type: functional; details: dose 2-5 µM; in short: as §4
HepG2 [24] = experiment: Cytotoxicity against human HepG2 cells assessed as inhibition of colony formation at 0.5 to 1 uM incubated for 14 days by methylene blue staining based clonogenic assay; type: functional, cell-based; details: dose 0.5-1 µM, time 14.0 day
In short: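 Clonogenic survival: HepG2 seeded as single cells at 1000/well and left 10-12 h to adhere. Treated with DMSO or a concentration range for 14 days, with compound added once. Colonies fixed in 70% ethanol, stained with 0.5% methylene blue, and colonies of ≥50 cells counted. Surviving fraction = treated CFE/control CFE. Three independent experiments.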

Tubulin (Homo sapiens) [25] = target: T2, Tubulin (Homo sapiens); experiment: Induction of microtubule disruption in HUVEC cells assessed as shortened microtubules with outer blebbing filled with tubulin at 0.5 to 1 uM incubated for 24 hrs by immunofluorescence based inverted microscopy; type: cell-based; details: dose 0.5-1 µM; in short: as §3
HUVEC [26] = experiment: Antivascular activity against HUVEC cells assessed as inhibition of capillary like tube formation incubated for 16 hrs by matrigel based bright field microscopic analysis; type: functional, cell-based; details: Homo sapiens, dose 2.0 µM; in short: as §1
SNU-423 [27] = experiment: Induction of apoptosis in human SNU-423 cells assessed as late apoptotic cells at 0.5 uM incubated for 24 hrs by Annexin V-APC/PI staining based flow cytometry (reference value: 0.83 %); type: functional

inhibition (Tubulin (Homo sapiens) [4]): inactive
SMILES: CC(=O)O[C@H]1C(=O)[C@@]2(C)[C@H]([C@H](OC(=O)c3ccccc3)[C@]3(O)C[C@H](OC(=O)[C@H](O)[C@@H](NC(=O)c4ccccc4)c4ccccc4)C(C)=C1C3(C)C)[C@]1(OC(C)=O)CO[C@@H]1C[C@@H]2O

inhibition (Tubulin (Homo sapiens) [4]): Active
SMILES: COC(=O)Nc1nc2cc(C(=O)c3cccs3)ccc2[nH]1

More lines, now with the values behind:

SMILES: O=c1[nH]c(-c2ccc(F)cc2)cc2cc(F)ccc12
Activity (HUVEC [1]): inactive
Activity (HUVEC [2]): inactive
inhibition [3]: inactive

SMILES: O=c1[nH]c(-c2cccc(F)c2)cc2cc(F)ccc12
Activity (SNU-423 [5]): 12.1%
Activity (HUVEC [6]): Active
Activity (HepG2 [7]): Active
Activity (HUVEC [8]): Active
Activity (HepG2 [9]): Active
Activity (HUVEC [10]): Non-Toxic
Activity (HepG2 [11]): Active
inhibition (Tubulin (Homo sapiens) [12]): Active
Activity (SNU-423 [13]): 15.1%
Activity (HUVEC [14]): Active
viability at 1 µM (SNU-423 [15]): 60.4%
Activity (HUVEC [16]): Dose-Dependent Effect
Activity (HepG2 [17]): Active
Activity (HepG2 [18]): Active
IC50 at 24 h [19]: > 25 µM
Activity (SNU-423 [20]): 5.95%
Activity (HUVEC [21]): Active
inhibition [3]: inactive
viability at 0.5 µM (SNU-423 [22]): 76%
Activity (HepG2 [23]): Active
inhibition (HepG2 [24]): Active
Activity (Tubulin (Homo sapiens) [25]): Active
Activity (HUVEC [26]): Dose-Dependent Effect
Activity (SNU-423 [27]): 6.47%

SMILES: COc1ccc(-c2cc3cc(F)ccc3c(=O)[nH]2)cc1
inhibition [3]: inactive
